Experiment [1] concerns the target T1, Thromboxane-A synthase (Rattus norvegicus, UniProt P49430).
T1 sequence (P49430 whole entry): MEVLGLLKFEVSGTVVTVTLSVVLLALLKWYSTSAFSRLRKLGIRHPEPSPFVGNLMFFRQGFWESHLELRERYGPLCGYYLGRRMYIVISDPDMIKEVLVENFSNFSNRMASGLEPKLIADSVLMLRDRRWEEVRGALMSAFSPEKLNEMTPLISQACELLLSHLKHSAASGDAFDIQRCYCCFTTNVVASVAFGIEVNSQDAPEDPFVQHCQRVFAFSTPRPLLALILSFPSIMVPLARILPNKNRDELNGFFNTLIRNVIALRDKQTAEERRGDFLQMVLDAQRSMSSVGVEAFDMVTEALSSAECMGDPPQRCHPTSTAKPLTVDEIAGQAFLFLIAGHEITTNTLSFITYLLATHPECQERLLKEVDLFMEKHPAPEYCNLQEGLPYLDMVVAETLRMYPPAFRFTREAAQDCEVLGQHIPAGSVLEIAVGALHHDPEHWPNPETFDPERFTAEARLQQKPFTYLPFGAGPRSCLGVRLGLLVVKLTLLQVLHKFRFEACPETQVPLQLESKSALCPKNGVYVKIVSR
The experiment can be described thus: (§1) Compound was tested for the inhibition of thromboxane synthetase. It is filed as functional. In a few lines: (§2)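 Washed platelets from urethan-anesthetized SHR aged 19–24 weeks, in oxygenated Krebs phosphate buffer pH 7.4 at (4.5–6.0) × 10^4 platelets/μL. Incubated 10 min at 37 °C with compound, stopped with citric acid on ice. TXB2 measured by RIA; boiled-sample blank subtracted. IC50 read from percent inhibition vs log concentration plot; duplicate measurements.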

Experiment [2] has as its target T2, Thromboxane-A synthase (Rattus norvegicus) (UniProt P49430).
T2 sequence (whole entry): T1 sequence (P49430 whole entry)
As to the kind of experiment: Inhibition of thromboxane formation (thromboxane synthetase) in platelets at 10e-4 M. The experiment is classed as functional. Summed up:
(§3)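 SHR washed platelets (4.5–6.0 × 10^4/μL, Krebs phosphate pH 7.4) incubated 10 min at 37 °C with compound at 10^-4 M. Reaction stopped with citric acid on ice. TXB2 quantified by RIA, boiled-control blank subtracted, and percent inhibition of TXB2 formation calculated. Number of determinations given per value.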

The subject of experiment [3] is Rattus norvegicus. As to the kind of experiment: Compound was tested for the antihypertensive activity in rats, after peroral administration of 100 mg/kg; I=Inactive. It is filed as functional, organism-based. Further details: dose 100 mg/kg. Summed up: (§4)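 Male 16-week-old Okamoto SHR (mean arterial pressure 170 ± 1.5 mmHg). Compound suspended in 2% preboiled starch (50 mg/mL) and given by gavage at 100 mg/kg, with 0.9% NaCl load 25 mL/kg. Second identical dose without saline 24 h later. Mean arterial pressure read 28 h after first dose. Active: one rat ≤116 mmHg or mean of two ≤122 mmHg.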

Experiment [4] concerns the target T2, Thromboxane-A synthase (Rattus norvegicus). The experiment can be described thus: Inhibition of thromboxane formation in platelets at a concentration of 10e-4 M. It is filed as functional. In a few lines:
as §3

Experiment [5] relates to Rattus norvegicus. As to the kind of experiment: Compound was tested for the antihypertensive activity in rats, after peroral administration of 100 mg/kg for 2 days (no. of rats=3); A=Active. Further details: dose 100 mg/kg. The experiment is classed as functional, organism-based. Summed up:
as §4

In experiment [6] the test system is Rattus norvegicus. As to the kind of experiment: Compound was tested for the antihypertensive activity in rats, after peroral administration of 100 mg/kg; A=Active. Further details: dose 100 mg/kg. It is filed as functional, organism-based. Summed up:
as §4

Experiment [7] concerns Rattus norvegicus. The experiment can be described thus: Compound was tested for the antihypertensive activity in rats, after peroral administration of 100 mg/kg for 2 days (no. of rats=2); A=Active. The experiment is classed as functional, organism-based. Further details: dose 100 mg/kg. In a few lines:
as §4

Experiment [8] has as its system Rattus norvegicus. The experiment can be described thus: Compound was tested for the antihypertensive activity in rats, after peroral administration of 100 mg/kg for 2 days (no. of rats=3); I=Inactive. It is filed as functional, organism-based. Further details: dose 100 mg/kg. Summed up: as §4
For experiment [9], the target named is T1, Thromboxane-A synthase. The description is as §1. Summed up: as §2
Experiment [10] relates to Rattus norvegicus. As to the kind of experiment: Compound was tested for the antihypertensive activity in rats, after peroral administration of 100 mg/kg for 2 days (no. of rats=2); a=Active. It is filed as functional, organism-based. Also on record: dose 100 mg/kg. In a few lines: as §4
Experiment [11] relates to Rattus norvegicus. The experiment can be described thus: Compound was tested for the antihypertensive activity in rats, after peroral administration of 100 mg/kg for 2 days (no. of rats=4); I=Inactive. The experiment is classed as functional, organism-based. Further details: dose 100 mg/kg. In a few lines:
as §4

The subject of experiment [12] is Rattus norvegicus. The experiment can be described thus: Compound was tested for the antihypertensive activity in rats, after peroral administration of 100 mg/kg for 2 days (no. of rats=2); I=Inactive. The experiment is classed as functional, organism-based. Also on record: dose 100 mg/kg. In a few lines:
as §4

Drawing on ChEMBL document CHEMBL1123184, “Thromboxane synthetase inhibitors and antihypertensive agents. 2. N-[(1H-imidazol-1-yl)alkyl]-1H-isoindole-1,3(2H)-diones and N-[(1H-1,2,4-triazol-1-yl)alkyl]-1H-isoindole-1,3(2H)-diones as unique antihypertensive agents” (J Med Chem, 1986), this text covers IC50, inhibition and Activity for 33 compounds.

Active and inactive are the calls of the source.

Usually IC50 stands for the concentration that inhibits the measured activity by half. A lower IC50 goes with inhibition by little substance. The term inhibition denotes the percentage by which the read-out fell short of the control. A low value points to a weak effect. Regarding `O=C1c2ccc(Cl)c(Cl)c2C(=O)N1CCCn1ccnc1`, at Thromboxane-A synthase [1], the half-inhibitory concentration (IC50) is 0.4 µM. This compound also yielded an inhibition in experiment [2] of 100%. Further, in the experiment on Rattus norvegicus [3], the result was inactive.
`O=C1c2ccccc2C(=O)N1CCCCCCCCCCn1ccnc1` gave an IC50 on Thromboxane-A synthase [1] of 0.1 µM. Besides, in experiment [2], the inhibition was found to be 92%. In the experiment on Rattus norvegicus [3], the outcome was inactive.
Turning to `O=C1c2ccc(Cl)c(Cl)c2C(=O)N1CCCCn1ccnc1`, the inhibition in experiment [2] came out at 100%. In the experiment on Rattus norvegicus [3], the result was inactive.
`CC(CCn1ccnc1)N1C(=O)c2ccccc2C1=O` (stereo unspecified) came in with an inhibition in experiment [4] of 94%. Further, the result in the experiment on Rattus norvegicus [5] was Active.
With `O=C1c2cccc(Br)c2C(=O)N1CCCCn1ccnc1`, the result in the experiment on Rattus norvegicus [6] was Active. On Thromboxane-A synthase [1], this compound displayed an IC50 of 1 µM. This compound also registered an inhibition in experiment [2] of 100%.
`O=C1c2ccccc2C(=O)N1CCCCCCCCn1ccnc1` showed an IC50 against Thromboxane-A synthase [1] of 0.2 µM. In experiment [2], this compound registered an inhibition of 100%. Besides, in the experiment with Rattus norvegicus [3], the result was inactive.
As to `O=C1c2cccc(Br)c2C(=O)N1CCCCCn1ccnc1`, the IC50 at Thromboxane-A synthase [1] is 0.6 µM. In experiment [2], this compound displayed an inhibition of 87%. Besides, in the experiment with Rattus norvegicus [3], the outcome was inactive.
`O=C1c2ccccc2C(=O)N1CCn1ccnc1` gave an inhibition in experiment [4] of 20%. Moreover, the result with Rattus norvegicus [7] was Active.
Compound `Cc1cccc2c1C(=O)N(CCCn1ccnc1)C2=O` had an inhibition in experiment [4] of 100%. In addition, the result in the experiment on Rattus norvegicus [8] was inactive. In addition, the IC50 against Thromboxane-A synthase [9] was determined as 4 µM.
On to `O=C1c2ccccc2C(=O)N1CCn1cncn1`, for which the result in the experiment on Rattus norvegicus [10] was Active. The compound further came in with an inhibition in [4] of 0%.
`O=C1c2cccc(Cl)c2C(=O)N1CCCn1ccnc1`: the outcome in the experiment with Rattus norvegicus [6] was Active. The compound further displayed an inhibition in [2] of 92%.
Compound `CC(CCn1ccnc1)N1C(=O)c2cccc(Br)c2C1=O` (stereo unspecified) yielded an inhibition in experiment [2] of 89%. The outcome with Rattus norvegicus [3] was inactive.
`CC(CCn1cncn1)N1C(=O)c2ccccc2C1=O` (stereo unspecified) returned an inhibition in experiment [4] of 47%. For the same compound, the outcome with Rattus norvegicus [11] was inactive.
`Cc1nccn1CCCCN1C(=O)c2ccccc2C1=O` came in with an inhibition in [4] of 22%. In the experiment on Rattus norvegicus [11], the outcome was inactive.
In turn, `O=C1c2ccccc2C(=O)N1C/C=C/Cn1ccnc1` displayed an inhibition in experiment [4] of 85%. Further, in the experiment with Rattus norvegicus [7], the outcome was Active.
For `O=C1c2ccccc2C(=O)N1CCCCCCn1ccnc1`, the outcome in the experiment on Rattus norvegicus [6] was Active. Further, the IC50 against Thromboxane-A synthase [1] stood at 1.5 µM. The same compound registered an inhibition in experiment [2] of 100%.
Take `O=C1c2ccccc2C(=O)N1CCCCCn1ccnc1`: the inhibition in experiment [4] was found to be 92%. Also, the outcome in the experiment with Rattus norvegicus [7] was Active. Also, the IC50 against Thromboxane-A synthase [9] was determined as 6 µM.
`O=C1c2ccccc2C(=O)N1CCCn1cncn1` gave an inhibition in experiment [4] of 64%. In addition, in the experiment on Rattus norvegicus [7], the result was Active.
In [4], `CCc1nccn1CCCN1C(=O)c2ccccc2C1=O` showed an inhibition of 0%. Moreover, the result in the experiment on Rattus norvegicus [12] was inactive.
The compound `O=C1c2ccccc2C(=O)N1CCCCCn1cncn1` yielded an inhibition in experiment [4] of 79%. The result with Rattus norvegicus [7] was Active.
In experiment [4], `O=C1c2ccccc2C(=O)N1CCCn1ccnc1` came in with an inhibition of 94%. For the same compound, the outcome in the experiment on Rattus norvegicus [7] was Active. The IC50 at Thromboxane-A synthase [9] is 5 µM.
The compound `O=C1c2ccc(Cl)c(Cl)c2C(=O)N1CCCn1cncn1` showed an inhibition in experiment [2] of 73%. Moreover, the result with Rattus norvegicus [3] was inactive.
In [4], `CCc1nccn1CCCCN1C(=O)c2ccccc2C1=O` registered an inhibition of 65%. The result in the experiment on Rattus norvegicus [12] was inactive.
The matching figures for `Cc1cn(CCCN2C(=O)c3ccccc3C2=O)cn1`: 68% and “inactive”.
For the compound `O=C1c2ccccc2C(=O)N1CC#CCn1ccnc1`, the result in the experiment with Rattus norvegicus [6] was Active. This compound also registered an inhibition in experiment [2] of 100%.
As to `Cc1nccn1CCCN1C(=O)c2ccccc2C1=O`, in [4], the inhibition is 36%. The result in the experiment on Rattus norvegicus [12] was inactive.
As for `O=C1c2ccccc2C(=O)N1CCCCn1ccnc1-c1ccccc1`, the inhibition in [4] was found to be 57%. Also, in the experiment with Rattus norvegicus [8], the outcome was inactive.
For the compound `O=C1c2cccc(Br)c2C(=O)N1CCCn1cncn1`, in [2], the inhibition is 76%. For the same compound, in the experiment on Rattus norvegicus [3], the result was inactive.
`O=C1c2cccc(Cl)c2C(=O)N1CCCCn1ccnc1`: the outcome in the experiment with Rattus norvegicus [6] was Active. The inhibition in [2] was found to be 100%.
The compound `O=C1c2ccccc2C(=O)N1CCCCn1ccnc1` registered an inhibition in [4] of 99%. In addition, in the experiment with Rattus norvegicus [7], the result was Active. Further, inhibition at Thromboxane-A synthase [9] was half-maximal at 2 µM (IC50).
In experiment [4], `Cc1cn(CCCCN2C(=O)c3ccccc3C2=O)cn1` gave an inhibition of 86%. The outcome in the experiment on Rattus norvegicus [8] was inactive.
`Cc1cccc2c1C(=O)N(CCCCn1ccnc1)C2=O` gave an inhibition in experiment [4] of 100%. In the experiment on Rattus norvegicus [7], the result was Active. On Thromboxane-A synthase [9], this compound came in with an IC50 of 2 µM.
`O=C1c2ccccc2C(=O)N1CCCCn1cncn1`: the inhibition in experiment [4] was found to be 70%.
